In paper PMC7017412 (ACS Omega, 2020):
Positions count from the first letter of the chain named.

Key:
WT hTMPK [1] = target: T1, WT hTMPK (Homo sapiens, UniProt P23919); test: ADP binding constants by two-dimensional NMR lineshape fitting of ADP titration; details: for Kd / koff: 34 °C, pH 6.9
T1 sequence (P23919 1-212): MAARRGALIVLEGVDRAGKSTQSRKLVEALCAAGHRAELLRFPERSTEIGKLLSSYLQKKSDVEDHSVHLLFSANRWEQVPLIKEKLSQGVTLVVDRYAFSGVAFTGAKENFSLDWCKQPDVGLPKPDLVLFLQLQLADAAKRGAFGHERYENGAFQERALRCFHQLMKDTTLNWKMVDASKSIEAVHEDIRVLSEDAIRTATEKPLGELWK
Procedure, shortened: (§1)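 ILV methyl-labelled (13CH3/13CHD2) His-tagged hTMPK was expressed in E. coli and purified by cobalt affinity and cation exchange. Samples were in D2O with 20 mM MES, 150 mM NaCl, 10 mM MgCl2, 1 mM DTT, pH 6.9, plus 2 mM TMP or AZTMP. Protein was WT 0.8 mM and F105Y 0.4 mM. ADP was titrated at 0–2.4 ligand:protein across a 1H–13C HMQC series at 34 °C. KD and koff came from 2D lineshape fitting of five shifting methyl peaks (2-state model) with bootstrap errors.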

F105Y hTMPK [2] = target: T2, F105Y hTMPK (Homo sapiens, UniProt P23919, F105Y); test: as above; details: for Kd / koff: 34 °C, pH 6.9
T2 sequence (P23919 1-212 F105Y): T1 sequence (P23919 1-212) with F105Y
Procedure, shortened: as §1

WT hTMPK [3] = target: T1, WT hTMPK; assay type: binding; details: WT–AZTMP, 2 mM ADP, Ile184δ1 CPMG RD
Procedure, shortened: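 Ile184δ1 CHD2 methyl 1H CPMG dispersion was run at 34 °C on a WT–AZTMP sample with 2 mM ADP, in pH 6.9 MES/MgCl2 D2O buffer. Trelax was 40 ms with ncyc 1–78. pa and kex were fitted by grid search to the full exchange equation, and koff was derived from them. Errors are ±2 standard error from 100 bootstrap resampled datasets.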

WT hTMPK [4] = target: T1, WT hTMPK; details: cited from earlier work
F105Y hTMPK [5] = target: T2, F105Y hTMPK; details: cited from earlier work
TMPK from yeast (ScTMPK) = details: cited from earlier work

Compound	Kd (WT hTMPK [1]; ADP binding to WT hTMPK with 2 mM AZTMP bound)	Kd (WT hTMPK [1]; ADP binding to WT hTMPK with 2 mM TMP bound)	koff (WT hTMPK [1]; ADP off-rate from WT hTMPK with 2 mM AZTMP bound)	koff (WT hTMPK [1]; ADP off-rate from WT hTMPK with 2 mM TMP bound)	faster ADP off-rate (koff) with AZTMP bound than with TMP bound (WT hTMPK [1]; WT hTMPK)	Kd (F105Y hTMPK [2]; ADP binding to F105Y hTMPK with 2 mM AZTMP bound)	Kd (F105Y hTMPK [2]; ADP binding to F105Y hTMPK with 2 mM TMP bound)	koff (F105Y hTMPK [2]; ADP off-rate from F105Y hTMPK with 2 mM AZTMP bound)	koff (F105Y hTMPK [2]; ADP off-rate from F105Y hTMPK with 2 mM TMP bound)	reduced ADP off-rate (koff) with AZTMP bound relative to TMP bound (F105Y hTMPK [2]; F105Y hTMPK)	koff estimated from kex and pa (WT hTMPK [3])	Km (WT hTMPK [4])	kCAT (WT hTMPK [4]; substrate phosphorylation)	kCAT (F105Y hTMPK [5]; F105Y hTMPK, substrate phosphorylation)	Km (F105Y hTMPK [5]; F105Y hTMPK)	reduction of activity toward TMP by Phe105Tyr mutation (F105Y hTMPK [5]; F105Y vs WT hTMPK)	kCAT (TMPK from yeast (ScTMPK))
Nc1ncnc2c1ncn2[C@@H]1O[C@H](COP(=O)(O)OP(=O)(O)O)[C@@H](O)[C@H]1O [ADP]	15 ± 1 µM	15 ± 2.1 µM	24 ± 0.8 s^–1	12 ± 0.7 s^–1	2 fold	4.4 ± 1.7 µM	4.2 ± 1.3 µM	0.20 ± 0.9 s^–1	2.7 ± 0.8 s^–1	15 fold	31 ± 5.1 s^–1						
Cc1cn([C@H]2C[C@H](O)[C@@H](COP(=O)(O)O)O2)c(=O)[nH]c1=O [TMP, thymidine monophosphate]												6.3 µM	0.73 s^–1	0.17 s^–1	4.2 µM	4 fold	35 s^–1
